Shown are actives, neighbours in structure and some others; about 1.4% of the full set was active somewhere.
CDK5 inh: blocks human CDK5/p35 kinase activity; Q00535+Q15078; Recombinant CDK5/p35, ADP-Glo luminescence, 60 min; inhibition, % at 10 µM; hit rate 0.01% among 330,000; AID 488839;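 active means highest replicate inhibition of at least 50% and at least 75% of replicates reaching 50%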;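 further: plate controls were DMSO neutral control for no effect and GW8510 at 10 µM for full effect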
Target sequence (Q00535 whole entry, looked up): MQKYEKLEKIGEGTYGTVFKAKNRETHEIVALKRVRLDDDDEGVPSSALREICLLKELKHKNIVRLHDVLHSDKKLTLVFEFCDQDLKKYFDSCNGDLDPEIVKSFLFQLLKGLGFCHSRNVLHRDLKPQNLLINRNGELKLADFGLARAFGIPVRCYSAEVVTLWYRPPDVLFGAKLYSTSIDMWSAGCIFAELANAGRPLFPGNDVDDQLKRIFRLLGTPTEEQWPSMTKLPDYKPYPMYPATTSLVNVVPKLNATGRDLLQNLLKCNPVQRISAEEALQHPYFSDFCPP
Target sequence (Q15078 whole entry, looked up): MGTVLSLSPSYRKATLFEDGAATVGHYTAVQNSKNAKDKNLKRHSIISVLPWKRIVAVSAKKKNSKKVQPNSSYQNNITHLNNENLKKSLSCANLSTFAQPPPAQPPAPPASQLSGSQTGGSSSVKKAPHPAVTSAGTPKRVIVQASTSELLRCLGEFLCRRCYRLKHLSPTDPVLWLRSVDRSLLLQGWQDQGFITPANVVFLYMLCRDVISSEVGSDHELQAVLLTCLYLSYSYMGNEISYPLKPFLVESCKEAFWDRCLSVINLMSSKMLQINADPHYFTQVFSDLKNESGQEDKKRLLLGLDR
STK33 kinase inh: blocks human STK33 kinase activity. Q9BYT3. purified STK33, MBP phosphorylation, ADP-Glo luminescence. inhibition, % at 10 µM. hit rate 0.073% among 320,000;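 active means inhibition at or above 25%, using the most active replicate where run in duplicate; inactive means inhibition below 25%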
GSK3beta inhib: human GSK3beta kinase inhibition | GST-GSK3beta kinase, ADP-Glo luminescence, 60 min; stronger effect = lower value | activity score (negative = inhibition), % at 10 µM | hit rate 0.038% among 300,000 | AID 2097;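 active means more than half of replicate wells score below -50%, meaning over 50% inhibition versus plate controls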;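 further: 0% = median DMSO wells and -100% = median GW8510 positive control wells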
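Test system: GST-tagged human GSK3beta kinase, cell-free; evaluation: activity score scaled between in-plate DMSO and GW8510 controls; measured by: ADP-Glo luminescence; incubation: 60 min reaction, RT; benchmarks: DMSO and 20 µM GW8510; reagent: peptide substrate plus 25 µM ATP (final); medium: Tris/MgCl2 kinase buffer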
HIV Env fusion: inhibitors of HIV Env-mediated cell fusion; HeLa-JRFL Env/CEM21 cell fusion, luciferase; inhibition, % at 12.3 µM; hit rate 1.1% among 360,000;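 active means mean replicate inhibition score of at least 50 and every replicate individually at or above 50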;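 further: 0% = plate neutral controls and 100% = maraviroc near 300 nM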
GSK3A inh: human GSK-3 alpha kinase inhibition; ADP-Glo luminescence, 60 min; AID 2650; inhibition, % at 10 µM; hit rate 0.1% among 320,000; P49840;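 active means more than half of replicates show inhibition above 20%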;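 further: GST-tagged GSK-3 alpha with peptide substrate and 25 µM ATP; 0% = DMSO neutral wells and 100% = GW8510 positive control wells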
INS-1E GSIS act: primary screen for activators of insulin secretion dependent on glucose, INS-1E cells, GLuc reporter luminescence. activation, % at 16.6 µM. hit rate 0.61% among 370,000. INS-1E GLuc reporter insulin secretion, 2-3 h;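 active means lowest replicate activation of at least 40%, so every replicate reaches that level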;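 further: 0% = median of neutral control wells and 100% = median of IBMX positive control wells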
Starred values were filed as active, the others as inactive; . = not tested or not shown; ! = not active in a repeat; [ ] = dose if it differs, or a comment.

SMILES | CDK5 inh | STK33 kinase inh | GSK3beta inhib | HIV Env fusion | GSK3A inh | INS-1E GSIS act
Cc1cc(O)c(C(C)C)cc1C1(c2cc(C(C)C)c(O)cc2C)OC(=O)c2ccccc21 | 0 | 2 | 0 | 68* | 3 | -19
CCCNC(=O)N1C[C@H](C)[C@H](OC)CN(C)C(=O)c2cc(NS(C)(=O)=O)ccc2OC[C@@H]1C | . | . | . | -4[16.7 µM] | . | 3
O=C(CC(C(=O)N1CCc2ccccc21)n1ccnc1)NCc1cccnc1 (configuration not stated) | -1 | 0 | -4 | -42 | -3 | 8
COC(=O)C[C@H]1CC[C@@H](NS(=O)(=O)c2ccc(OC)cc2)[C@H](CO)O1 | . | . | . | -2[16.7 µM] | . | 6
CN1c2ccc(C3=CCCCC3)cc2[C@@H]2[C@@H](CCN2C(=O)C2CC2)[C@@H]1CO | . | . | . | . | . | -14
C[C@H]1CN([C@@H](C)CO)S(=O)(=O)c2ccc(C#Cc3ccccc3)cc2O[C@@H]1CN(C)C(=O)CN(C)C | . | . | . | 15[16.7 µM] | . | 48*
NS(=O)(=O)c1ccc(Sc2nc3ccccc3s2)c([N+](=O)[O-])c1 | 2 | 0 | -1 | 73* | 0 | .
C[C@@H]1CN([C@@H](C)CO)C(=O)c2cc(NC(=O)CCC(F)(F)F)ccc2O[C@@H](C)CCCCO[C@H]1CN(C)C | . | . | . | 7[16.7 µM] | . | 10
N#C[C@@H]1[C@H](c2ccc(-c3ccccc3F)cc2)[C@@H](CO)N1C(=O)Cc1ccccc1 | . | . | . | 58*[16.7 µM] | . | -17
CCOc1ccc(CCNC(=O)COC(=O)c2cccnc2OCC)cc1OCC | -1 | 0 | -1 | -82 | 3 | 61*
CC1(Cc2ccc(C(F)(F)F)o2)C(=O)Nc2ccc(-c3cccc(C(F)(F)F)c3)cc21 (configuration not stated) | . | . | . | 26 | . | 173*
CC(C)(C)C1CCc2c(sc(NC(=O)CSc3ncn[nH]3)c2C#N)C1 (configuration not stated) | -1 | 0 | -1 | -50 | -5 | .
O=C(C[C@H]1CC[C@@H]2[C@H](COC[C@H](O)CN2CC2CCCC2)O1)NCC1CC1 | . | . | . | . | . | 15
Cc1noc(C)c1NC(=O)N(C)C[C@@H]1Oc2ccc(NC(=O)Cn3cnnn3)cc2CC(=O)N([C@H](C)CO)C[C@@H]1C | . | . | . | 4[16.7 µM] | . | 16
CO[C@@H](CN(C)S(=O)(=O)c1ccc(Cl)cc1)[C@@H](C)CN([C@@H](C)CO)S(=O)(=O)c1cccc(Cl)c1 | . | . | . | 43[16.7 µM] | . | -31
Cc1noc(C)c1NC(=O)Nc1ccc2c(c1)CC(=O)N([C@H](C)CO)C[C@@H](C)[C@@H](CN(C)C(=O)NC(C)C)O2 | . | . | . | 5[16.7 µM] | . | 8
O=C(O)c1ccc(OS(=O)(=O)c2cccc(C(F)(F)F)c2)cc1 | 1 | . | . | 0 | . | 73*
Cc1ccc(-c2nc3c(=O)n(-c4ccccc4)c4c(c(=O)n(C)c(=O)n4C)c3o2)cc1 | 2 | 0 | 1 | -12 | 0 | 3
COc1ccc(CN(C)CC(O)COc2ccc(-c3ccccc3)cc2)cc1OC (configuration not stated) | 0 | -1 | -1 | 1 | -1 | -31
C[C@H]1CN([C@@H](C)CO)C(=O)Cc2cc(NC(=O)Cn3cnnn3)ccc2O[C@H]1CN(C)Cc1ccc(C(F)(F)F)cc1 | . | . | . | 92*[16.7 µM] | . | -8
C[C@@H]1CCCCO[C@H](CN(C)Cc2ccc(Cl)c(Cl)c2)[C@H](C)CN([C@@H](C)CO)C(=O)c2cc(NS(=O)(=O)c3ccccc3)ccc2O1 | . | . | . | 57*[16.7 µM] | . | -4
CC(C)C[C@@]12C(=O)N(c3cccc(Br)c3)C(=O)N1[C@H](c1ccc(Cl)cc1)[C@@H]1C(=O)N(C3CCCCC3)C(=O)[C@@H]12 | -8 | -1 | 3 | 70* | . | -2
O=[N+]([O-])c1ccc(N=Nc2c(Cl)cc(O)cc2Cl)cc1 | 8 | 5 | 2 | 85* | 1 | -32
COc1ccc2c3c([nH]c2c1)[C@H](CO)N(C(=O)NC(C)C)CC31CN(C(=O)c2cnccn2)C1 | . | . | . | . | . | 4
C[C@@H]1CN([C@@H](C)CO)C(=O)c2cc(N(C)C)ccc2O[C@H]1CN(C)CC1CCCCC1 | . | . | . | 14[16.7 µM] | . | 7
SMILES | CDK5 inh | STK33 kinase inh | GSK3beta inhib | HIV Env fusion | GSK3A inh | INS-1E GSIS act
COc1ccccc1C(=O)N1C[C@H]2[C@@H](c3ccccc31)[C@@H](CO)N2C(=O)C1CCCC1 | . | . | . | . | . | -2
CC(=O)NCCNC(=O)CNC(=O)c1ccc(Cl)cc1 | 0 | 0 | -2 | -21 | -1 | 47*
Cc1cccc(C)c1N(CC(O)Cn1c2ccccc2c2ccccc21)S(C)(=O)=O (configuration not stated) | -5 | 1 | 0 | 84* | -3 | .
CC[C@]1(C(=O)OC)[C@H]2C(=O)N(Cc3ccccc3)C(=O)[C@H]2[C@H]2CN=C(SCc3ccc(C)cc3)N21 | 3 | . | . | 69* | . | -10
CCOc1ccc(/C=C2\SC(=S)N(NS(=O)(=O)c3ccc(C)cc3)C2=O)cc1OC | 0 | 1 | 8 | -4 | -11 | 42*
COc1ccc(S(=O)(=O)Nc2ccccc2OC)cc1N=Nc1c(O)[nH]c(=S)[nH]c1=O | 1 | 0 | . | -9 | 0 | 99*
COc1ccc(-c2nc(CCl)cs2)cc1OC | 1 | -1 | 1 | -13 | -1 | 62*
CO[C@@H]1CN(C)C(=O)c2ccc(NC(=O)C3CCC3)cc2OC[C@H](C)N(Cc2ccncc2)C[C@@H]1C | . | . | . | . | . | 6
CCC12C(=O)C(CC)(C(c3ccccc3)=C1c1ccccc1)[C@@H]1C(=O)N(c3ccc(C)cc3)C(=O)C12 (some centres not stated) | -1 | 0 | 0 | 92* | -2 | 1
Cc1ccc(Oc2ncc(-c3ccc(Cl)cc3)cn2)cc1 | 1 | 0 | -1 | . | -1 | 46*
OC(c1ccc(OCc2ccccc2)cc1)c1nnc(-c2ccccc2)o1 (configuration not stated) | -1 | 1 | -4 | . | . | .
C[C@@H]1CN([C@H](C)CO)C(=O)c2cccc(NC(=O)Nc3ccccc3)c2O[C@H]1CN(C)C(=O)Nc1ccc(F)cc1 | . | . | . | . | . | 16
CCCN(C)C[C@H]1Oc2cc(C3=CCCCC3)ccc2S(=O)(=O)N([C@@H](C)CO)C[C@H]1C | . | . | . | 11[16.7 µM] | . | .
O=C(CN(Cc1ccccc1)S(=O)(=O)c1ccc(F)cc1)NCCC1=CCCCC1 | -1 | -1 | -1 | 109* | 1 | .
CCN1CCN(Cc2ccc(NC(=O)c3ccc(C)c(NC(=O)c4c[nH]c5cc(C(F)(F)F)ccc5c4=O)c3)cc2C(F)(F)F)CC1 | -1 | -3 | -4 | 106*! | -4 | 2
COc1cccc2cc(C(=O)CS(=O)(=O)c3ccc(C)cc3)c(=O)oc12 | -2 | -1 | -54* | . | -3 | .
Cc1ccc(S(=O)(=O)Nc2cccc3c2O[C@@H](CN(C)Cc2ccc(Cl)c(Cl)c2)[C@@H](C)CN([C@H](C)CO)C3=O)cc1 | . | . | . | 87*[16.7 µM] | . | -12
CCNC(=O)C[C@H]1CC[C@H]2[C@H](COc3ccc(NC(C)=O)cc3C(=O)N2C)O1 | . | . | . | -17[16.7 µM] | . | 21
C[C@@H]1CN([C@H](C)CO)C(=O)c2cccc(NS(=O)(=O)c3cn(C)cn3)c2O[C@@H]1CN(C)C(=O)Nc1ccc(F)cc1 | . | . | . | 9[16.7 µM] | . | 5
